# pIC50: −log10 of the molar value.
# What was measured:
# [1] = target: Histone deacetylase 1 (Homo sapiens, UniProt Q13547); test: Inhibition of HDAC1 (unknown origin)
# [2] = target: T1, Histone deacetylase 8 (Homo sapiens, UniProt Q9BY41); test: Inhibition of HDAC8 (unknown origin)
# T1 sequence (Q9BY41 whole entry): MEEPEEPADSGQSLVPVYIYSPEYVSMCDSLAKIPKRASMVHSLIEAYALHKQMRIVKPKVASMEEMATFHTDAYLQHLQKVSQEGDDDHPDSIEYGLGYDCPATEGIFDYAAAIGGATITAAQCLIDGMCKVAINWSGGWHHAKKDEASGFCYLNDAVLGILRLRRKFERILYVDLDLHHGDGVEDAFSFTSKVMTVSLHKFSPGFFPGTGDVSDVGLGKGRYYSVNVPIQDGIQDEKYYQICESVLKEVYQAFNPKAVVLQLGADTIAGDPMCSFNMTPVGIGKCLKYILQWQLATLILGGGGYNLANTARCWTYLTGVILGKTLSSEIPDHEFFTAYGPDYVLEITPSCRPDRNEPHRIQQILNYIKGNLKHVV
# [3] = target: Histone deacetylase 3 (Homo sapiens, UniProt O15379); test: Inhibition of HDAC3 (unknown origin)
# [4] = Half life in Wistar Han rat at 2 mg/kg, iv or 10 mg/kg, po; type: ADME, organism-based; details: in vivo
# [5] = target: T2, Class 1 histone deacetylase (Homo sapiens, UniProt Q13547+O15379+Q92769+Q9BY41); test: Inhibition of Class 1 HDAC in VSV-G-pseudotyped HIV infected human 2C4 cell Jurkat model assessed as reactivation of HIV latency in presence of 5% NHS by fluorescent reporter gene assay
# Summary of the method: (§1)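 Latently infected Jurkat 2C4 cells (HIV latency model) were tested for reactivation of silenced provirus in parallel at two normal human serum levels: 0.1% and 5%. The paired runs gauge the potency shift from plasma protein binding.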
# [6] = target: T3, Protein deacetylase HDAC6 (Homo sapiens, UniProt Q9UBN7); test: Inhibition of HDAC6 (unknown origin)
# T3 sequence (Q9UBN7 whole entry): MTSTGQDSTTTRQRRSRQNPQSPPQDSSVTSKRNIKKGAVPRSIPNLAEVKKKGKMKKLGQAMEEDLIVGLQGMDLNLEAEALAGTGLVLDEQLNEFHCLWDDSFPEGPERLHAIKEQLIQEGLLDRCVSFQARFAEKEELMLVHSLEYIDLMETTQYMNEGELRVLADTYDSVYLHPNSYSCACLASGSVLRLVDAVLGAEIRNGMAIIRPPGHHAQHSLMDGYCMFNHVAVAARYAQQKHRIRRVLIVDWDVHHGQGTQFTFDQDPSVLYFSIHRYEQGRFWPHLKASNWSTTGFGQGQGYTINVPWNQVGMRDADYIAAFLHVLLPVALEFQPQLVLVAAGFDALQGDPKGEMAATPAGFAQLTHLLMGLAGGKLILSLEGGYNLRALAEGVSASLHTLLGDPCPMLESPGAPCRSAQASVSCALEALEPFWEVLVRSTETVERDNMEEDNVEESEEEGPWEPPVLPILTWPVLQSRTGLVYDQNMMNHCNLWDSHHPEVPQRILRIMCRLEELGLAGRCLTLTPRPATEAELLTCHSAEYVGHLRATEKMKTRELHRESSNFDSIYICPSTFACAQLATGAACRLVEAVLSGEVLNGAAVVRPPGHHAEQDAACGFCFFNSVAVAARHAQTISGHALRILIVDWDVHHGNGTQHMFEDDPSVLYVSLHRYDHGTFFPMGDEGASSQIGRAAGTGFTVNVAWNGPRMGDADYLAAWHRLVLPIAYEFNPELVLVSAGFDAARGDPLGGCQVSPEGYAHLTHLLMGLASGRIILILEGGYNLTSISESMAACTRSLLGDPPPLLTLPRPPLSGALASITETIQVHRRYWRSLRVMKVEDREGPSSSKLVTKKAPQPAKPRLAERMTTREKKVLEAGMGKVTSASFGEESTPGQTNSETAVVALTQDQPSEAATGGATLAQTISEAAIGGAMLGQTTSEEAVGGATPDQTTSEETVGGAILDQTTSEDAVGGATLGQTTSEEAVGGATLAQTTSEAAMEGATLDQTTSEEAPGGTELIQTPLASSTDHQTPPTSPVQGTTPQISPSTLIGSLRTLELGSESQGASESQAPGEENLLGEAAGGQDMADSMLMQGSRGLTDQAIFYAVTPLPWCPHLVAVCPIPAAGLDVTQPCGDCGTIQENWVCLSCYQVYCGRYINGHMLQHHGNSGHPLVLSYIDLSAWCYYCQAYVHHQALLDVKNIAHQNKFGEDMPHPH
# [7] = Apparent permeability of the compound; type: ADME; details: not told
# [8] = Unbound volume of distribution in Wistar Han rat at 2 mg/kg, iv or 10 mg/kg, po; type: ADME, organism-based; details: in vivo
# [9] = Oral bioavailability in Wistar Han rat at 10 mg/kg; type: ADME, organism-based; details: in vivo
# [10] = Unbound clearance in Wistar Han rat at 2 mg/kg, iv or 10 mg/kg, po; type: ADME, organism-based; details: in vivo
# [11] = target: T2, Class 1 histone deacetylase; test: Inhibition of Class 1 HDAC in VSV-G-pseudotyped HIV infected human 2C4 cell Jurkat model assessed as reactivation of HIV latency in presence of 0.1% NHS by fluorescent reporter gene assay; summary of the method: as §1
# [12] = target: Histone deacetylase 2 (Homo sapiens, UniProt Q92769); test: Inhibition of HDAC2 (unknown origin)
# Sequence of Histone deacetylase 2 (Q92769 whole entry): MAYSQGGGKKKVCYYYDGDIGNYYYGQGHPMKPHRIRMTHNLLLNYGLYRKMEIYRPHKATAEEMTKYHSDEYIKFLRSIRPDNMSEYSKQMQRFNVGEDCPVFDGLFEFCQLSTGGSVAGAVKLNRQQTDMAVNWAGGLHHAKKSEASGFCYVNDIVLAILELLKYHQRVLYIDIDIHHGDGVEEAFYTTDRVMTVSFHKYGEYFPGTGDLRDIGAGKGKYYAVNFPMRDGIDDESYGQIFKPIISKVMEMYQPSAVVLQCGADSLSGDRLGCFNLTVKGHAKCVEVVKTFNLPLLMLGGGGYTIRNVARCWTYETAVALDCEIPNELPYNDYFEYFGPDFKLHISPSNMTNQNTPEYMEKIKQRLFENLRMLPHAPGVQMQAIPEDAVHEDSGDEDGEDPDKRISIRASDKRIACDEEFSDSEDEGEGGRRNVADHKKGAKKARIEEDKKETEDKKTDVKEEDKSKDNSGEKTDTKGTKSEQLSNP
# Sequence of Histone deacetylase 3 (O15379 whole entry): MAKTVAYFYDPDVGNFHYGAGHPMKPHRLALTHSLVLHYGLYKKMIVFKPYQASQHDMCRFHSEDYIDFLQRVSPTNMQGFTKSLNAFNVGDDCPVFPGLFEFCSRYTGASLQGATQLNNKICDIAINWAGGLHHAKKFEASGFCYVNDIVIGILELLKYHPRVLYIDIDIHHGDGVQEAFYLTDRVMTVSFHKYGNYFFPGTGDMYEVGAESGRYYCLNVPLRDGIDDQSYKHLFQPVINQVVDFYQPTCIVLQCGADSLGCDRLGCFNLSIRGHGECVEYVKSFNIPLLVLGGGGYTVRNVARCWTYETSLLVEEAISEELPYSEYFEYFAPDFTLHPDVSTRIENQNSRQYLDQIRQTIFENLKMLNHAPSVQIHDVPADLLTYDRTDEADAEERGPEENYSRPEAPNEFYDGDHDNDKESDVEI
# Sequence of Histone deacetylase 1 (Q13547 whole entry): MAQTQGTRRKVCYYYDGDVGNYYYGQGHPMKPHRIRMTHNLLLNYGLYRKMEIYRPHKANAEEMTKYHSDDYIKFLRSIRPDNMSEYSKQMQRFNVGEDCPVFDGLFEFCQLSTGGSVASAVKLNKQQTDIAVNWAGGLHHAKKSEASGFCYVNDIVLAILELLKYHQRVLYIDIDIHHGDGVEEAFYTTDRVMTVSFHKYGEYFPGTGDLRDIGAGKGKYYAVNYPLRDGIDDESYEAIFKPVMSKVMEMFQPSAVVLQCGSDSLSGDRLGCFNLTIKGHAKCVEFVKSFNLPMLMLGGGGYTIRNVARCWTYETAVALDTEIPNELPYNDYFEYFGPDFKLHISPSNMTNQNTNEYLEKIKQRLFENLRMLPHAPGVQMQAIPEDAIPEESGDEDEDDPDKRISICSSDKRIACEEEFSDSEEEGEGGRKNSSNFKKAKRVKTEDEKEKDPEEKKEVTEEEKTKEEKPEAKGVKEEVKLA
structure (smiles),measurement,setting,value
CCC(=O)CCCCC[C@H](NC(=O)C1CN(C)C1)c1[nH]c(-c2ccccc2)nc1C(N)=O,pIC50,[1],8.72
same,pIC50,[2],5.27
same,pIC50,[3],8.60
same,half-life,[4],6.4 h
same,EC50,[5],0.269 µM
same,pIC50,[6],5.01
same,Papp,[7],1.1 ×10⁻⁶ cm/s
same,Vdu,[8],45 L/kg
same,bioavailability,[9],0%
same,CL free,[10],166 mL/min/kg
same,EC50,[11],0.294 µM
same,pIC50,[12],7.74
